# Calls of active or inactive are those of the source.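 How the source made its calls, unless noted: active means viability at or below 30% in both replicate assays; inconclusive means viability at or below 30% in just one of the two assays; inactive means the rest.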
# What was measured:
# [1] = SK-BR-3 cell growth inhibitors, pilot screen, 24 h, human (AID 572;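 active means viability at or below 10% of carrier control in both of two separate runs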;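 further: compound exposure lasted between 18 and 24 h rather than exactly 24 h; 100% = carrier-treated control wells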); conditions: SK-BR-3 viability, CellTiter-Glo luminescence, at 10 µM, stronger effect = lower value
# [2] = HUVEC growth inhibition – cell-based, human, primary screen (AID 575); conditions: HUVEC proliferation, CellTiter-Glo luminescence, 72 h; at 10 µM; stronger effect = lower value;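 further: 100% = median of untreated cell wells with 0.1% DMSO on each plate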
# How it was run: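 material = primary HUVEC, no more than 12 passages | input = 1250 cells per well | controls = vehicle and MePR control wells | measured by = CTG luminescence | times = 72 h compound incubation | format = collagen-coated 384-well format | read-out = % viability vs DMSO wells | doses = single 10 µM dose, 0.1% DMSO, from 5x medium stock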
# [3] = growth inhibitors of H69AR lung tumor, primary screen, human, duplicate replicates (AID 580;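 active means viability at or under a set limit in both replicates, limit being median viability minus 3 SD, cut at about 48% in these data, passing the limit was not always enough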;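 further: 100% = mean luminescence of untreated wells and 0% = no signal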); conditions: H69AR lung tumor cells viability, ATP luminescence, 72 h; at 10 µM; stronger effect = lower value
# [4] = 384-well plate pilot, post-Golgi transport modulator project, inhibition of yeast transport mutant growth (AID 636; in the data active means inhibition above about 31%); conditions: absorbance 615 nm, about 18 h, stronger effect = higher value
# [5] = growth suppression of yeast trafficking mutant, preliminary HTS, modulators of trafficking downstream of Golgi apparatus project, 1536-format plate, OD 615 nm (AID 637; in the data active means inhibition above about 30%); conditions: yeast transport mutant growth, absorbance 615 nm, 18 h; stronger effect = higher value
# [6] = reversal of MRP1-mediated doxorubicin resistance, pilot screen, H69AR cells, doxorubicin co-treatment (AID 601;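 active means viability loss from added drug above about 55%, and viability with drug at most 40%, in both replicates, limit read from the data, passing the limit was not always enough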); conditions: CellTiter-Glo, 72 h, at 10 µM; for differential viability (reversal): stronger effect = higher value
# [7] = H69AR cells + 2 uM doxorubicin, measured here: viability with 2 uM doxorubicin, stronger effect = lower value
# [8] = H69AR cells, compound alone cytotoxicity
Compound,viability [1],viability [2],viability [3],inhibition [4],inhibition [5],differential viability (reversal) ([6]; H69AR cells + 2 uM doxorubicin),"viability [6, 7] [%]","viability [6, 8] [%]"
CCOC(=O)N1CCC(n2c(SCC(=O)NCc3ccco3)nc3ccsc3c2=O)CC1,81% (inactive),88.3% (inactive),78.5% (inactive),-3.55% (inactive),2.67% (inactive),–,–,–
O=S(=O)(c1ccc2c(c1)OCCO2)N1CCC(n2nnc3cc(F)ccc32)CC1,91% (inactive),74.8% (inactive),84.2% (inactive),-9.04% (inactive),-1.77% (inactive),-5.86% (inactive),90.1,84.2
CCCCC(=O)O[C@H]1CC[C@H]2[C@@H]3CCc4cc(O)ccc4[C@H]3CC[C@]12C,82% (inactive),1.94% (active),–,4.81% (inactive),8.33% (inactive),13.5% (inactive),6.17,19.7
CCOC(=O)c1[nH]c2ccc(F)cc2c1NC(=O)C(C)N1CCc2cc(OC)c(OC)cc2C1 (centres undefined),99% (inactive),57.9% (inactive),13.5% (active),-3.42% (inactive),7.87% (inactive),-55.2% (inactive),68.7,13.5
COc1ccc(CN(Cc2cc3cc4c(cc3[nH]c2=O)OCO4)C(=O)NC2CCCCC2)cc1,85% (inactive),63.9% (inactive),96.9% (inactive),1.22% (inactive),-1.27% (inactive),0.835% (inactive),96,96.9
Cc1ccc(-c2ccc(SCC(=O)Nc3nonc3C)nn2)cc1,94% (inactive),81.8% (inactive),88.8% (inactive),-7.57% (inactive),-0.55% (inactive),-4.68% (inactive),93.5,88.8
COc1ccc(CSCCN)cc1Cl,113% (inactive),105% (inactive),–,-7.33% (inactive),-2% (inactive),-18.3% (inactive),57.5,39.2
N#CCc1nc2c3c4c(sc3ncn2n1)CCCC4,112% (inactive),23.6% (active),86.4% (inactive),-5.54% (inactive),0.36% (inactive),8.27% (inactive),78.1,86.4
CN(C)CCCN1c2ccccc2Sc2ccc(C(F)(F)F)cc21,4.5% (active),56.8% (inactive),–,–,–,-39.3% (inactive),51,11.7
Cc1ccc(Nc2nc(Oc3ccc(=O)[nH]n3)nc(N(C)C)n2)cc1,81% (inactive),101% (inactive),94% (inactive),-3.7% (inactive),1.94% (inactive),16.1% (inactive),77.9,94
OCCN1CCN(CCCN2c3ccccc3Sc3ccc(C(F)(F)F)cc32)CC1,3% (active),2.4% (active),–,–,–,-2.74% (inactive),3.77,1.03
CN1CCN(CCCN2c3ccccc3Sc3ccc(Cl)cc32)CC1,25%,3.48% (active),–,–,–,-15.4% (inactive),58.6,43.1
Cc1cc2cc(CNC(=O)c3ccc4c(c3)OCO4)ccc2[nH]1,102% (inactive),114% (inactive),89.1% (inactive),-1.56% (inactive),3.61% (inactive),-3.21% (inactive),92.3,89.1
c1ccc2c(c1)CCCC2C1=NCCN1 (centres undefined),100% (inactive),84.6% (inactive),95.3% (inactive),-2.6% (inactive),1% (inactive),6.75% (inactive),88.6,95.3
COc1ccccc1Nc1nc(N)nc(-c2cc3ccccc3o2)n1,91% (inactive),78.4% (inactive),–,-2.97% (inactive),-4.55% (inactive),-26.4% (inactive),75.7,49.3
C1CCC(C(CC2CCCCN2)C2CCCCC2)CC1 (centres undefined),2% (active),2.58% (active),–,–,–,0.29% (inactive),1.26,1.55
O=C(C1CCN(C2CC(=O)N(c3ccc(F)cc3)C2=O)CC1)N1CCOCC1 (centres undefined),106% (inactive),105% (inactive),101% (inactive),-1.43% (inactive),4.43% (inactive),4.69% (inactive),96.2,101
CCCCCCCCCCCCCCCC(O)C(N)CO (centres undefined),60% (inactive),2.65% (active),–,–,–,-0.02% (inactive),1.44,1.42
COc1ccc(-c2noc(CCN3C(=O)c4ccccc4C3=O)n2)cc1OC,140% (inactive),105% (inactive),93.9% (inactive),-4.03% (inactive),-1.15% (inactive),17.8% (inactive),76.1,93.9
O=C(C1CCCCC1)N1CCC(c2nc3c(nnn3Cc3ccccc3Cl)c(=O)[nH]2)CC1,90% (inactive),83.6% (inactive),73.9% (inactive),-3.24% (inactive),-9.27% (inactive),–,–,–
CCOC(=O)Nc1cc(OC)c(OC)cc1Cc1nccc2cc(OC)c(OC)cc12,113% (inactive),95.7% (inactive),87.1% (inactive),-2.05% (inactive),28.7% (inactive),5.61% (inactive),81.5,87.1
O=c1c2ccccc2c(/C=N/n2cnnc2)c(O)n1-c1ccccc1,84% (inactive),103% (inactive),100% (inactive),-7.7% (inactive),-3.09% (inactive),16.3% (inactive),83.9,100
CN(C)c1ccc(O)c2c1CC1CC3[C@@H](N(C)C)C(=O)C(C(N)=O)=C(O)[C@]3(O)C(=O)C1=C2O (some centres undefined),92% (inactive),92.6% (inactive),–,2.73% (inactive),29.7% (inactive),-6.56% (inactive),39.2,32.7
